# Results: the RNAGym collection of RNA variant scans (doi:10.1126/science.aae0568)
# Variants at the floor of the assay were thinned out.
# B1: tRNA (parent)
# chain: GUUCCGUUGGCGUAAUGGUAACGCGUCUCCCUCCUAAGGAGAAGACUGCGGGUUCGAGUCCCGUACGGAACG
# Variants of: B1
# Experiment: yeast fitness relative to wild type (ratio to wild type); higher = fitter; tRNA-Arg(CCU), competitive growth, 37 C, YPD
# In short: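 Amplicons of the tRNA-Arg(CCU) gene were sequenced, 100-nucleotide paired-end, from the start population and from each end population of a pooled yeast competition. The competition, in six parallel replicates, lasted 24 hours in YPD at 37°C. Fitness relative to wild type was calculated from changes in genotype frequencies. Genotypes had to have ≥ 100 starting reads, and estimates < 0.5 were set to 0.5.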
row,Variant,yeast fitness
1,G12C G17A C49U U59C,≤ 0.5
2,G12C A21C U26C U28C C46G C55U,≤ 0.5
3,G12C C24A C55U,≤ 0.5
4,G12C A20U C30U G38A C55U C66U,≤ 0.5
5,G12C A20U A36G C46A U54A G67C,≤ 0.5
6,G12C C24U A43C,≤ 0.5
7,G12C A40C C46U C49A U64A,≤ 0.5
8,G12A U32G C33U A45U C55U,≤ 0.5
9,G12C G17A C46G,0.584
10,G12A U35A,0.706
11,G12C G38C,0.54
12,G12C U19A C27G G44C,≤ 0.5
13,G12C A65U A70U,0.606
14,G12C A14U A20U G23A G68A,≤ 0.5
15,G12C C24A,0.685
16,G12A U35A G51C,≤ 0.5
17,G12C U32C G41C A57G,≤ 0.5
18,G12C A40G G50C C62U,0.756
19,G12C C22G G23A A37C A43C A65U,≤ 0.5
20,G12A U32C U35A G58A G68A,≤ 0.5
21,G12A U54G A65U G67A,≤ 0.5
22,G12C A14C U26C A40U G41A A42C,≤ 0.5
23,G12C A15C U19A C34U C49A,≤ 0.5
24,G12C A15C U19A C34U C49G A69U,≤ 0.5

row,Variant,yeast fitness
1,G12C U28C C49U U59A,≤ 0.5
2,G12A U32C A42C G44C A69C,≤ 0.5
3,G12C C66G A69U,≤ 0.5
4,G12A U32A C46A C66U,≤ 0.5
5,G12C G48C G58A,0.804
6,G12A U53G G58C C61A,≤ 0.5
7,G12C A15C A20U G38C G50C,≤ 0.5
8,G12A U19A C24U,0.73
9,G12A U16A A40G A57C C60A C62U,0.69
10,G12A U47C A69U,0.757
11,G12C A42G U54G,≤ 0.5
12,G12C C22U C60U G68C,≤ 0.5
13,G12C C27A C31G G52C,≤ 0.5
14,G12C G25C G39C,≤ 0.5
15,G12C C46U G51C U64A,≤ 0.5
16,G12C C24G C27U A43U A69U,0.625
17,G12C U26C,0.859
18,G12C U54G,0.657
19,G12C A40U C49G G50A,≤ 0.5
20,G12C C27U C33A A45C U54A C62U,≤ 0.5
21,G12A U53A,0.62
22,G12A U28C C31U G52A G56C,≤ 0.5
23,G12C U13G C33U C55U G56A,≤ 0.5
24,G12A U47C,0.905

row,Variant,yeast fitness
1,G12C C31U,0.876
2,G12C C31G,0.818
3,G12C C31A,0.774
4,G12C A20C C34G U54G,≤ 0.5
5,G12C C30G A45U A69U,≤ 0.5
6,G12C C33G G44C,0.572
7,G12C C22U,0.955
8,G12C C22G,1.03
9,G12C U26C A43C,0.741
10,G12C A14C C24U A45U G58A A65G,≤ 0.5
11,G12C G23C C49G A57U A65C,≤ 0.5
12,G12C C33U G50C A70U,0.509
13,G12C G18C G58C,≤ 0.5
14,G12C C30G C62A,≤ 0.5
15,G12C A15G A37U A40G U54C C66G,0.538
16,G12C U53A C61U C62A,≤ 0.5
17,G12C A14U C61G U64C,≤ 0.5
18,G12C U16A C27G A36G C46U C61U C62A G68A,≤ 0.5
19,G12C C27G U32C A37G,≤ 0.5
20,G12A U26C G58A,0.675
21,G12C U28G,0.696
22,G12U A37G C66U,0.614
23,G12U A36G G63A A69U,0.604
24,G12C U47A,0.596

row,Variant,yeast fitness
1,G12C U47G,0.602
2,G12C A21C,0.638
3,G12C C30U G56A,0.54
4,G12C A20C C30U C31G,≤ 0.5
5,G12C A21U A42U,0.611
6,G12C A70G,0.845
7,G12C A70C,0.833
8,G12C C30G,0.666
9,G12C C30A,0.786
10,G12C C30U,0.694
11,G12C U64C,0.916
12,G12C G18C G41A A43G G48A,≤ 0.5
13,G12C C61G,0.635
14,G12C C61U,0.746
15,G12C A57U,0.663
16,G12C A57G,0.974
17,G12C A65U G68U,0.653
18,G12C G48C G52C,≤ 0.5
19,G12C U19A C27G C49G C61U,≤ 0.5
20,G12A U26C U47C A57C,≤ 0.5
21,G12C C30G A37U G41A,≤ 0.5
22,G12C U13A G18C U32A G52A,≤ 0.5
23,G12C A45G A65G,0.548
24,G12C U35G,0.677

row,Variant,yeast fitness
1,G12C U35C,0.691
2,G12C U35A,0.774
3,G12C U13C A20C C29G,≤ 0.5
4,G12C C33G A37G A40C C49G,≤ 0.5
5,G12C A14C A15G A37C A57U,0.682
6,G12A U16G,0.815
7,G12A U16C,0.981
8,G12C C33G G44C C49U,0.539
9,G12A U19C C34G,0.544
10,G12C G25C,0.762
11,G12C G17C C22A G58A,≤ 0.5
12,G12C U13C C27U C62G,≤ 0.5
13,G12C A15G C24U A43G,0.522
14,G12C C60G,0.641
15,G12C C60U,0.726
16,G12U C24A G44A A65U,≤ 0.5
17,G12C A15C U19A C34U C49A G67A,0.547
18,G12C C22G C29A A43G,≤ 0.5
19,G12C C66U,0.743
20,G12C C66G,0.657
21,G12C G25A A45C,0.543
22,G12U G44C,0.766
23,G12C U16A C24G G48C,≤ 0.5
24,G12C C30U A36C A40U,≤ 0.5

row,Variant,yeast fitness
1,G12C C24G A37C,≤ 0.5
2,G12C G17A U28A C49A,≤ 0.5
3,G12C C33G A36G G44C,≤ 0.5
4,G12A U32G C33U C55G A70G,≤ 0.5
5,G12C A14U C27G A45U C46G G56A,≤ 0.5
6,G12C A14G C33G G44C,≤ 0.5
7,G12C C27U C62G,≤ 0.5
8,G12C A20U G25A,≤ 0.5
9,G12C C62U,0.776
10,G12C C29G U53A,0.609
11,G12C A20U C31A A65G,≤ 0.5
12,G12C U53C C60G G63U,0.691
13,G12C G25A U35C,0.552
14,G12C U19A A42C G50C G56C,≤ 0.5
15,G12A U28G A36G,≤ 0.5
16,G12C C22U C27A C49U,≤ 0.5
17,G12C C31G C33G U35C,0.515
18,G12A U28C A37C A43C C49G,0.548
19,G12C U28A G56A A57C,≤ 0.5
20,G12C G23C,0.588
21,G12A U13C A15U,0.507
22,G12C U16A U26A G67U,≤ 0.5
23,G12C C34A A70U,≤ 0.5
24,G12C A37C,0.648

row,Variant,yeast fitness
1,G12C G58A A65U,0.72
2,G12C U28G A37G G41A G48A,0.549
3,G12C C31G G51A C55G G68C,0.627
4,G12C U19G G25A C49U U59A U64A,≤ 0.5
5,G12C C61G C62U,0.605
6,G12C C30G A42U,≤ 0.5
7,G12A U19G U35C A40U G52C U64C,≤ 0.5
8,G12C U13A G50A,≤ 0.5
9,G12U A36G A65C,0.561
10,G12C A45G,0.684
11,G12C A45U,0.978
12,G12C A20U A45U G50A G51A,≤ 0.5
13,G12C G50A U54A,≤ 0.5
14,G12C A42U C46U C55G,≤ 0.5
15,G12C G52C C66U,≤ 0.5
16,G12C A43U U54C,≤ 0.5
17,G12C C22G G23A A37C A43C G68A,≤ 0.5
18,G12C A15G C34A G63C A70C,0.641
19,G12C G39C A43G,≤ 0.5
20,G12C A14G A15C G41A A42C G50C A70G,≤ 0.5
21,G12A U47C A57C,0.579
22,G12C G56C G58C,≤ 0.5
23,G12C C29A A45U C62U,≤ 0.5
